Assay results from ChEMBL document CHEMBL1914293, “Pharmacophore-based discovery of FXR-agonists. Part II: identification of bioactive triterpenes from Ganoderma lucidum” (Bioorg Med Chem, 2011).
The source made the active and inactive calls. No cut-off for these calls is given here.

Key:
Assay type in all cases: functional, cell-based
HUVEC [1] = assay: Antiinflammatory activity in human HUVEC cells assessed as inhibition of LPS-induced IL-8 mRNA expression at 5 uM for 10 mins measured after 4 hrs of LPS challenge by Q-PCR analysis
Outline: (§1)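 hTERT-immortalized HUVEC (HUVECtert) were grown in M199 with 20% FBS, endothelial cell growth supplement and antibiotics. Cells were treated with compounds at 5 μM, then stimulated with TNFα (human recombinant, 100 ng/mL) or LPS (E. coli 055:B5, 300 ng/mL). IL-8 and E-selectin mRNA were measured by qPCR, normalized to β2-microglobulin (Pfaffl method), and expressed as fold over untreated control. Statistics used ANOVA with Bonferroni post-test.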

HUVEC [2] = assay: Antiinflammatory activity in human HUVEC cells assessed as inhibition of TNF-alpha-induced IL-8 mRNA expression at 5 uM for 10 mins measured after 4 hrs of LPS challenge by Q-PCR analysis; outline: as §1
HUVEC [3] = assay: Antiinflammatory activity in human HUVEC cells assessed as inhibition of LPS-induced E-selectin mRNA expression at 5 uM for 10 mins measured after 4 hrs of LPS challenge by Q-PCR analysis; outline: as §1
HUVEC [4] = assay: Antiinflammatory activity in human HUVEC cells assessed as inhibition of TNF-alpha-induced E-selectin mRNA expression at 5 uM for 10 mins measured after 4 hrs of LPS challenge by Q-PCR analysis; outline: as §1
[5] = molecular target: T1, Bile acid receptor/Retinoic acid receptor RXR-alpha (Mus musculus, UniProt P28700+Q60641); assay: Agonist activity at full length mouse FXR/RXRalpha expressed in human HEK293 cells assessed as induction of transcriptional activity after 18 hrs by dual luciferase reporter gene assay
T1 sequence (P28700 whole entry): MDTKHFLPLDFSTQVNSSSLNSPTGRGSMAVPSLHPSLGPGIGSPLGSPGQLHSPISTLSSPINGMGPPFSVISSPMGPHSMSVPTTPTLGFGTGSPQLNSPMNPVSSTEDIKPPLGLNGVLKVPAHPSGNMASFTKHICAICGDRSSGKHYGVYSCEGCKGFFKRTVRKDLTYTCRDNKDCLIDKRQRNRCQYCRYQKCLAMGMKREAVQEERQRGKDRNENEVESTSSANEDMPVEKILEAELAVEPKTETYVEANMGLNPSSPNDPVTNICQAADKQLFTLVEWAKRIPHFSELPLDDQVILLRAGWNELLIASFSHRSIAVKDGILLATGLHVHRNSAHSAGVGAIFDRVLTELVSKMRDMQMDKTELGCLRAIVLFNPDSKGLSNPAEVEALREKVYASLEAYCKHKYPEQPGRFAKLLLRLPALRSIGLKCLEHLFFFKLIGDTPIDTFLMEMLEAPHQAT
T1 sequence (Q60641 whole entry): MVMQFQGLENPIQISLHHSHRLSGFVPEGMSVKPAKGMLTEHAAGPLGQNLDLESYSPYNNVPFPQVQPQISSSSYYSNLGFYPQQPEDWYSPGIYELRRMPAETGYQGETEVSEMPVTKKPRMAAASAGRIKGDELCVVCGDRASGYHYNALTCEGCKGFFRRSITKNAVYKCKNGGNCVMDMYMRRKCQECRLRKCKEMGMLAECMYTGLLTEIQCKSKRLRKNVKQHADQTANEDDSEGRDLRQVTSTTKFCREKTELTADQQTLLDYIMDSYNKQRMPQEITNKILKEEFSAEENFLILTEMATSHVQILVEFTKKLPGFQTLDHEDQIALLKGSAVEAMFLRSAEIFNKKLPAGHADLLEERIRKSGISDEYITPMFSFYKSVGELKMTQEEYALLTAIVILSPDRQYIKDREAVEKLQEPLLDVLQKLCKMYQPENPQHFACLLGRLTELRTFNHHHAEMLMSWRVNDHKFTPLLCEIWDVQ

Compound	inhibition (HUVEC [1])	inhibition (HUVEC [2])	inhibition (HUVEC [3])	inhibition (HUVEC [4])	EC50 [5]
CC(C)[C@@H](C)/C=C/[C@@H](C)[C@H]1CC[C@@H]2[C@]1(C)CC[C@H]1[C@]23C=C[C@]2(C[C@@H](O)CC[C@]12C)OO3 [ERGOSTEROL PEROXIDE]	Active	Active	Active	Active	0.85 µM
C[C@H](CCC=C(CO)CO)[C@H]1CC[C@@]2(C)C3=CC[C@H]4C(C)(C)C(=O)CC[C@]4(C)C3=CC[C@]12C [GANODERIOL F]	Active	Active	Active	Active	5 µM
C[C@H](CC[C@H](O)C(C)(C)O)[C@H]1CC[C@@]2(C)C3=C(CC[C@]12C)[C@@]1(C)CCC(=O)C(C)(C)[C@@H]1CC3=O [LUCIDUMOL A]	Active	Active	Active	Active	> 18.6 µM
C[C@H](CC[C@H](O)[C@](C)(O)CO)[C@H]1CC[C@@]2(C)C3=CC[C@H]4C(C)(C)C(=O)CC[C@]4(C)C3=CC[C@]12C [GANODERMANONTRIOL]	Active	Active	Active	Active	2.5 µM
C/C(=C/CC[C@@H](C)[C@H]1C[C@H](O)[C@@]2(C)C3=CC[C@H]4C(C)(C)C(=O)CC[C@]4(C)C3=CC[C@]12C)C(=O)O [GANODERIC ACID TR]	Active	Active	Active	Active	> 14 µM
